# Source: ChEMBL document CHEMBL4689842, “EUbOPEN Chemogenomics Library wave 1” (2021)
# Tested on: HEK-293T
# Test: Multiplex assay against HEK293T;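 on Population Tubulin-Different-Phenotype (%): share of the cells with healthy nuclei that show this phenotype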
# Format: toxicity, cell-based
# Details: human
# Procedure, shortened: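 Values for tubulin, mitochondrial-mass and membrane-permeability phenotypes are per cents of cells with healthy nuclei. These cells were identified by CellPathfinder machine-learning gating of live cells that had been stained at seeding with Hoechst33342, BioTracker Green Microtubule Cytoskeleton Dye, MitoTracker Red and Annexin V Alexa Fluor 680 and imaged on a CQ1 microscope at 37°C and 5% CO2 after compound addition. The gating first set Hoechst high-intensity objects apart from normal cells, then split normal cells into healthy, pyknosed or fragmented nuclei, and pyknosed cells into mitotic or apoptotic.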
# [1] = 12 h, 1 µM, compound concentration 1 uM, replicate 1
# [2] = 12 h, 1 µM, compound concentration 1 uM, replicate 2
# [3] = 12 h, 10 µM, compound concentration 10 uM, replicate 1
# [4] = 12 h, 10 µM, compound concentration 10 uM, replicate 2
# [5] = 24 h, 1 µM, compound concentration 1 uM, replicate 1
# [6] = 24 h, 1 µM, compound concentration 1 uM, replicate 2
# [7] = 24 h, 10 µM, compound concentration 10 uM, replicate 1
# [8] = 24 h, 10 µM, compound concentration 10 uM, replicate 2
# [9] = 48 h, 1 µM, compound concentration 1 uM, replicate 1
# [10] = 48 h, 1 µM, compound concentration 1 uM, replicate 2
# [11] = 48 h, 10 µM, compound concentration 10 uM, replicate 1
# [12] = 48 h, 10 µM, compound concentration 10 uM, replicate 2
structure (smiles),measurement,setting,value
CC[C@H](C)C(=O)O[C@H]1C[C@@H](C)C=C2C=C[C@H](C)[C@H](CC[C@@H]3C[C@@H](O)CC(=O)O3)[C@H]21 [LOVASTATIN],Population Apoptotic (%),[1],48%
same,Population Fragmented Nuclei (%),[1],22%
same,Population Healthy Nuclei (%),[1],16%
same,Population Hoechst High Intensity Objects (%),[1],14%
same,Population Mitochondria Different-Phenotype (%),[1],68%
same,Population Mitotic Cells (%),[1],51%
same,Population Normal (%),[1],85%
same,Population Pyknosed Nuclei (%),[1],60%
same,Population Tubulin-Different-Phenotype (%),[1],28%
same,Total Cell Count,[1],174
same,Population Apoptotic (%),[2],7%
same,Population Fragmented Nuclei (%),[2],4%
same,Population Healthy Nuclei (%),[2],44%
same,Population Hoechst High Intensity Objects (%),[2],4%
same,Population Membrane Permeable-Phenotype (%),[2],4%
same,Population Mitochondria Different-Phenotype (%),[2],11%
same,Population Mitotic Cells (%),[2],92%
same,Population Normal (%),[2],95%
same,Population Pyknosed Nuclei (%),[2],50%
same,Population Tubulin-Different-Phenotype (%),[2],9%
same,Total Cell Count,[2],227
same,Population Apoptotic (%),[3],47%
same,Population Fragmented Nuclei (%),[3],8%
same,Population Healthy Nuclei (%),[3],33%
same,Population Hoechst High Intensity Objects (%),[3],14%
same,Population Membrane Permeable-Phenotype (%),[3],1%
same,Population Mitochondria Different-Phenotype (%),[3],89%
same,Population Mitotic Cells (%),[3],52%
same,Population Normal (%),[3],85%
same,Population Pyknosed Nuclei (%),[3],57%
same,Population Tubulin-Different-Phenotype (%),[3],39%
same,Total Cell Count,[3],341
same,Population Apoptotic (%),[4],10%
same,Population Fragmented Nuclei (%),[4],5%
same,Population Healthy Nuclei (%),[4],45%
same,Population Hoechst High Intensity Objects (%),[4],3%
same,Population Membrane Permeable-Phenotype (%),[4],4%
same,Population Mitochondria Different-Phenotype (%),[4],21%
same,Population Mitotic Cells (%),[4],89%
same,Population Normal (%),[4],96%
same,Population Pyknosed Nuclei (%),[4],49%
same,Population Tubulin-Different-Phenotype (%),[4],16%
same,Total Cell Count,[4],266
same,Population Apoptotic (%),[5],50%
same,Population Fragmented Nuclei (%),[5],30%
same,Population Healthy Nuclei (%),[5],16%
same,Population Hoechst High Intensity Objects (%),[5],19%
same,Population Membrane Permeable-Phenotype (%),[5],4%
same,Population Mitochondria Different-Phenotype (%),[5],52%
same,Population Mitotic Cells (%),[5],50%
same,Population Normal (%),[5],80%
same,Population Pyknosed Nuclei (%),[5],52%
same,Population Tubulin-Different-Phenotype (%),[5],32%
same,Total Cell Count,[5],192
same,Population Apoptotic (%),[6],8%
same,Population Fragmented Nuclei (%),[6],3%
same,Population Healthy Nuclei (%),[6],65%
same,Population Hoechst High Intensity Objects (%),[6],3%
same,Population Membrane Permeable-Phenotype (%),[6],6%
same,Population Mitochondria Different-Phenotype (%),[6],13%
same,Population Mitotic Cells (%),[6],91%
same,Population Normal (%),[6],96%
same,Population Pyknosed Nuclei (%),[6],30%
same,Population Tubulin-Different-Phenotype (%),[6],20%
same,Total Cell Count,[6],287
same,Population Apoptotic (%),[7],38%
same,Population Fragmented Nuclei (%),[7],12%
same,Population Healthy Nuclei (%),[7],37%
same,Population Hoechst High Intensity Objects (%),[7],17%
same,Population Membrane Permeable-Phenotype (%),[7],1%
same,Population Mitochondria Different-Phenotype (%),[7],73%
same,Population Mitotic Cells (%),[7],61%
same,Population Normal (%),[7],82%
same,Population Pyknosed Nuclei (%),[7],50%
same,Population Tubulin-Different-Phenotype (%),[7],37%
same,Total Cell Count,[7],349
same,Population Apoptotic (%),[8],14%
same,Population Fragmented Nuclei (%),[8],4%
same,Population Healthy Nuclei (%),[8],57%
same,Population Hoechst High Intensity Objects (%),[8],4%
same,Population Membrane Permeable-Phenotype (%),[8],6%
same,Population Mitochondria Different-Phenotype (%),[8],17%
same,Population Mitotic Cells (%),[8],85%
same,Population Normal (%),[8],95%
same,Population Pyknosed Nuclei (%),[8],37%
same,Population Tubulin-Different-Phenotype (%),[8],20%
same,Total Cell Count,[8],320
same,Population Apoptotic (%),[9],49%
same,Population Fragmented Nuclei (%),[9],29%
same,Population Healthy Nuclei (%),[9],28%
same,Population Hoechst High Intensity Objects (%),[9],15%
same,Population Membrane Permeable-Phenotype (%),[9],2%
same,Population Mitochondria Different-Phenotype (%),[9],42%
same,Population Mitotic Cells (%),[9],50%
same,Population Normal (%),[9],84%
same,Population Pyknosed Nuclei (%),[9],41%
same,Population Tubulin-Different-Phenotype (%),[9],40%
same,Total Cell Count,[9],205
same,Population Apoptotic (%),[10],3%
same,Population Fragmented Nuclei (%),[10],6%
same,Population Healthy Nuclei (%),[10],81%
same,Population Hoechst High Intensity Objects (%),[10],3%
same,Population Membrane Permeable-Phenotype (%),[10],7%
same,Population Mitochondria Different-Phenotype (%),[10],4%
same,Population Mitotic Cells (%),[10],96%
same,Population Normal (%),[10],96%
same,Population Pyknosed Nuclei (%),[10],11%
same,Population Tubulin-Different-Phenotype (%),[10],20%
same,Total Cell Count,[10],588
same,Population Apoptotic (%),[11],42%
same,Population Fragmented Nuclei (%),[11],17%
same,Population Healthy Nuclei (%),[11],37%
same,Population Hoechst High Intensity Objects (%),[11],19%
same,Population Membrane Permeable-Phenotype (%),[11],2%
same,Population Mitochondria Different-Phenotype (%),[11],46%
same,Population Mitotic Cells (%),[11],57%
same,Population Normal (%),[11],80%
same,Population Pyknosed Nuclei (%),[11],45%
same,Population Tubulin-Different-Phenotype (%),[11],39%
same,Total Cell Count,[11],384
same,Population Apoptotic (%),[12],8%
same,Population Fragmented Nuclei (%),[12],5%
same,Population Healthy Nuclei (%),[12],72%
same,Population Hoechst High Intensity Objects (%),[12],4%
same,Population Membrane Permeable-Phenotype (%),[12],6%
same,Population Mitochondria Different-Phenotype (%),[12],5%
same,Population Mitotic Cells (%),[12],91%
same,Population Normal (%),[12],95%
same,Population Pyknosed Nuclei (%),[12],21%
same,Population Tubulin-Different-Phenotype (%),[12],24%
same,Total Cell Count,[12],484
